ChEMBL document CHEMBL1687720 (Antimicrob Agents Chemother, 2009)
Active and inactive are the calls of the source. No cut-off for these calls is given here.

Experiments:
Plasmodium falciparum [1] = assay: Antiplasmodial activity against chloroquine-resistant Plasmodium falciparum K1 in presence of artemisinin; assay type: functional
Plasmodium falciparum [2] = assay: Antiplasmodial activity against chloroquine-resistant Plasmodium falciparum K1 in presence of premaquine; assay type: functional
A549 [3] = assay: Effect on thioredoxin reductase expression in human A549 cells assessed as transcript level at 166 nM after 24 hrs by RT-qPCR analysis relative to untreated control; assay type: functional; settings: in the assay text read “166 uM” for “166 nM”
In short: (§1)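 A549 cells are seeded at 2.5 × 10^5 per 25-cm2 well. At 40–45% confluence they are treated for 24 h with 166 or 662 μM, 158 or 315 μM, or 5 or 24 μM compound; controls receive <5% DMSO. Total RNA is DNase-treated and qRT-PCR is run in quadruplicate. Values are normalized to GAPDH and given as % of untreated control.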

A549 [4] = assay: Effect on thioredoxin reductase expression in human A549 cells assessed as transcript level at 662 nM after 24 hrs by RT-qPCR analysis relative to untreated control; assay type: functional; settings: in the assay text read “662 uM” for “662 nM”; in short: as §1
A549 [5] = assay: Effect on glutathione peroxidase expression in human A549 cells assessed as transcript level at 166 nM after 24 hrs by RT-qPCR analysis relative to untreated control; assay type: functional; settings: in the assay text read “166 µM” for “166 nM”; in short: as §1
A549 [6] = assay: Inhibition of glutathione peroxidase in human A549 cells assessed as enzyme activity at 166 µM after 24 hrs relative to untreated control; parameters: scale not given: the % may be the effect or the level left
A549 [7] = assay: Inhibition of glutathione S-transferase in human A549 cells assessed as enzyme activity at 662 µM after 24 hrs relative to untreated control; parameters: scale not given: the % may be the effect or the level left
Plasmodium falciparum [8] = assay: Antiplasmodial activity against chloroquine-sensitive Plasmodium falciparum 3D7 assessed as inhibition of trophozoite stage parasite growth at 526 nM after 24 hrs by [3H]hypoxanthine incorporation assay; assay type: functional; settings: 3D7, read-out: GI
In short: (§2)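 P. falciparum 3D7 is synchronized with sorbitol. […] Cells are washed four times, then labelled with [3H]hypoxanthine for 24 h. Growth is given as % of untreated control for each stage, in triplicate.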

Plasmodium falciparum [9] = assay: Antiplasmodial activity against chloroquine-sensitive Plasmodium falciparum 3D7 assessed as inhibition of ring stage parasite growth at 526 nM after 24 hrs by [3H]hypoxanthine incorporation assay; assay type: functional; settings: read-out: GI; in short: as §2
Plasmodium falciparum [10] = assay: Downregulation of thioredoxin peroxidase mRNA level in Plasmodium falciparum 3D7 trophozoites at 126 nM after 18 hrs by RT-qPCR analysis relative to untreated control; assay type: functional
In short: (§3)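 P. falciparum 3D7 trophozoites are exposed to 126 nM compound for 12, 15 or 18 h, then harvested by saponin lysis at 37°C. RNA is extracted and reverse-transcribed, and transcripts are quantified by real-time PCR in quadruplicate. Analysis uses ΔΔCT with 18S rRNA as reference (LDH also checked), expressed as % of untreated control.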

Plasmodium falciparum [11] = assay: Upregulation of gamma-glutamylcysteine synthetase mRNA level in Plasmodium falciparum 3D7 trophozoites at 126 nM after 12 hrs by RT-qPCR analysis relative to untreated control; assay type: functional
In short: (§4)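 Synchronized 3D7 trophozoites in RPMI/Albumax culture at 37°C under 3% O2, 3% CO2 were exposed 12, 15 or 18 h, then harvested by 0.02% saponin lysis. RNA was reverse-transcribed and analyzed by real-time PCR in quadruplicate. Quantification used ΔΔCT with 18S rRNA reference (LDH also checked), expressed as % of untreated control.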

Plasmodium falciparum [12] = assay: Upregulation of glutathione synthetase mRNA level in Plasmodium falciparum 3D7 trophozoites at 126 nM after 12 hrs by RT-qPCR analysis relative to untreated control; assay type: functional; in short: as §4
Plasmodium falciparum [13] = assay: Downregulation of DNA-directed RNA polymerase 2 mRNA level in Plasmodium falciparum 3D7 trophozoites at 126 nM by RT-qPCR analysis relative to untreated control; assay type: functional; in short: as §3
Plasmodium falciparum [14] = assay: Upregulation of thioredoxin reductase mRNA level in Plasmodium falciparum 3D7 trophozoites at 126 nM after 12 hrs by RT-qPCR analysis relative to untreated control; assay type: functional, organism-based; in short: as §4
Plasmodium berghei = assay: Antimalarial activity against Plasmodium berghei infected in mouse assessed as reduction in parasite load at 10 mg/kg for 4 days treated postinfection measured on day 7; assay type: functional; parameters: scale not given: the % may be the effect or the level left
In short: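 Murine Plasmodium berghei infection model. Compound given subcutaneously at 10 mg/kg for 4 days after infection, 13 treated mice and 13 controls. Parasitemia is compared with untreated controls, with significance by Fisher's exact test.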

[15] = Cytotoxicity against human A549 cells assessed as reduction in viable cells at 60 uM by Trypan blue assay; assay type: cell-based; settings: read-out: INH
In short: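 A549 cells are grown in DMEM with 10% FCS at 37°C and 5% CO2, and treated for 24 h. They are washed in cold PBS and trypsinized. Viable and nonviable cells are counted by trypan blue exclusion on a hemocytometer.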

A549 [16] = assay: Inhibition of glutathione peroxidase in human A549 cells assessed as enzyme activity at 24 µM after 24 hrs relative to untreated control; parameters: scale not given: the % may be the effect or the level left
A549 [17] = assay: Inhibition of glutathione S-transferase in human A549 cells assessed as enzyme activity at 5 µM after 24 hrs relative to untreated control; parameters: scale not given: the % may be the effect or the level left
Thioredoxin reductase = Thioredoxin reductase (Homo sapiens, UniProt Q16881+Q9NNW7+Q86VQ6); assay: Inhibition of thioredoxin reductase in human A549 cells assessed as enzyme activity at 5 µM after 24 hrs by DTNB assay relative to untreated control; parameters: scale not given: the % may be the effect or the level left
[18] = target: T1, Glutathione reductase, mitochondrial (Homo sapiens) (UniProt P00390); assay: Inhibition of glutathione reductase in human A549 cells assessed as enzyme activity at 158 µM after 24 hrs relative to untreated control; parameters: scale not given: the % may be the effect or the level left
T1 sequence (whole entry): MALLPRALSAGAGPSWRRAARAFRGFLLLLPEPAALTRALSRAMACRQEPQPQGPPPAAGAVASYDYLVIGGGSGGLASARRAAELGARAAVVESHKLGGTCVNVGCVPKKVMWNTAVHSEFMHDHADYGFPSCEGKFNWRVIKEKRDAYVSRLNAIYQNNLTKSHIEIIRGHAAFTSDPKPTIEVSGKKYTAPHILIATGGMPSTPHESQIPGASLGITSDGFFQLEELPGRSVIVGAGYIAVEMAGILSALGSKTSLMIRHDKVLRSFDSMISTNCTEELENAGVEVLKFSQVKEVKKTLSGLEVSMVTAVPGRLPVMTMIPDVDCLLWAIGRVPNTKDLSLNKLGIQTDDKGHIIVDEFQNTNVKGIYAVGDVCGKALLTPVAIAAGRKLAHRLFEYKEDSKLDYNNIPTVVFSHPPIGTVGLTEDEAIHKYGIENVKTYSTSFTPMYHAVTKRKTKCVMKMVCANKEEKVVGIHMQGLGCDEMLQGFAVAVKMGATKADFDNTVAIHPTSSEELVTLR

For `O=c1oc2c(O)c(O)cc3c(=O)oc4c(O)c(O)cc1c4c23` [ELLAGIC ACID], the FIC50 (Plasmodium falciparum [1]) was 1, the FIC50 (Plasmodium falciparum [2]) was 1 and the Activity (A549 [3]) was 115%. The Activity (A549 [4]) was 131%, the Activity (A549 [5]) was 109% and the Activity (A549 [6]) was 86%. It also gave an Activity (A549 [7]) of 101%.

With `O=c1oc2c(O)c(O)c(O)c3c(=O)oc4c(O)c(O)c(O)c1c4c23` [CORULEOELLAGIC ACID] the inhibition of growth at 0.526 µM (Plasmodium falciparum [8]) was greater than 95%, the inhibition of growth at 0.526 µM (Plasmodium falciparum [9]) was 38% and the Activity (Plasmodium falciparum [10]) was 19%. It also gave an Activity (Plasmodium falciparum [11]) of 111%, an Activity (Plasmodium falciparum [12]) of 128% and an Activity (Plasmodium falciparum [13]) of 42%. For the same molecule, the Activity (Plasmodium falciparum [14]) was “inactive”, the Activity (Plasmodium berghei) was 30% and the cytotoxicity at 60 µM [15] was 50%. It also gave an Activity (A549 [16]) of 78%, an Activity (A549 [17]) of 101% and an Activity (Thioredoxin reductase) of 42%.

With `O=c1oc2c(O)c(O)c(O)c3c(=O)oc4c(O)c(O)cc1c4c23` [FLAVELLAGIC ACID] the Activity [18] was 87%.
